Data as given in paper PMC8126997 (ACS chemical biology, 2021).

Legend:
[1] = tested on: wild type (WT) HIV-1 protease; details: cited from earlier work
[2] = tested on: HTLV-1 Gag cleavage in SP cells (chronically infected with HTLV-1); experiment: SP cell protease inhibition treatment, Gag processing by anti-p24 immunoblot; assay type: cell-based; details: 48 h; for Amount of full-length (FL) Gag and larger size cleavage intermediates (CI): SP cell lysates and supernatants, 50 µM or 100 µM; for FL Gag band percentage (mean ± SEM), cell lysate: SP cell lysate, DMSO 2.0 ± 1.0%; for FL Gag band percentage (mean ± SEM), cell lysate / FL Gag band percentage (mean ± SEM), viral particles produced from SP cells: n=3; for FL Gag band percentage (mean ± SEM), viral particles produced from SP cells: particles in cell culture supernatant
In short: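 SP cells kept in RPMI with 20% FC3 serum, 1% penicillin-streptomycin and human IL-2 (10 U/ml). Medium exchanged for medium containing 50 or 100 µM test compound, or 0.01% v/v DMSO control, for 48 h at 37 °C and 5% CO2. Supernatant was 0.22 µm-filtered and pelleted over an 8% Optiprep cushion, with pellet lysed in RIPA buffer. Lysates and pellets were immunoblotted with anti-p24. FL Gag was quantified as % of lane bands, reported as mean ± SEM (n=3), and compared with DMSO by one-tailed t-test.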

HTLV-1 protease = HTLV-1 protease (Human T-cell leukemia virus type I, UniProt Q82134, L40I); details: relative to UM6

Compound | Potency against wild type (WT) HIV-1 protease [1] | Amount of full-length (FL) Gag and larger size cleavage intermediates (CI) [2] | Fold better inhibition of HTLV-1 protease than UM6 (HTLV-1 protease) | FL Gag band percentage (mean ± SEM), cell lysate ([2]; 50 µM inhibitor) | FL Gag band percentage (mean ± SEM), cell lysate ([2]; 100 µM inhibitor) | FL Gag band percentage (mean ± SEM), viral particles produced from SP cells ([2]; 50 µM inhibitor) | FL Gag band percentage (mean ± SEM), viral particles produced from SP cells ([2]; 100 µM inhibitor)
CC(C)CN(C[C@@H](O)[C@H](Cc1ccccc1)NC(=O)O[C@H]1CO[C@H]2OCC[C@H]21)S(=O)(=O)c1ccc(N)cc1 [DRV, darunavir, reference compound] | low-picomolar | increased | – | – | – | – | –
CCOP(=O)(COc1ccc(C[C@H](NC(=O)O[C@H]2CO[C@H]3OCC[C@H]32)[C@H](O)CN(CC(CC)CC)S(=O)(=O)c2ccc(N)cc2)cc1)OCC [PU6] | – | increased | 4 fold | 32.4 ± 15.5% | 41.0 ± 13.7% | 5.8 ± 2.8% | 12.9 ± 3.1%
